Measurements as given in ChEMBL document CHEMBL1240487, “Discovery of a potent, selective, and orally bioavailable pyridinyl-pyrimidine phthalazine aurora kinase inhibitor” (J Med Chem, 2010).
In brackets after ≈: the same amount, converted by molar mass. Activity calls are given as the source filed them. The calls are words filed in the database; no cut-off is given here.

Columns and labels:
[1] = molecular target: T1, Aurora kinase B (Homo sapiens, UniProt Q96GD4); assay: Inhibition of Aurora B by HTRF assay
How it was run: (§1)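 Enzyme inhibition was run with ATP at its Km for each kinase. Values are averages of at least two determinations.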

[2] = molecular target: T2, Aurora kinase A/Targeting protein for Xklp2 (Homo sapiens, UniProt O14965); assay: Inhibition of Aurora A/TPX2 (1-43) by HTRF assay; type: protein-complex assay; how it was run: as §1
T2 sequence (O14965 whole entry): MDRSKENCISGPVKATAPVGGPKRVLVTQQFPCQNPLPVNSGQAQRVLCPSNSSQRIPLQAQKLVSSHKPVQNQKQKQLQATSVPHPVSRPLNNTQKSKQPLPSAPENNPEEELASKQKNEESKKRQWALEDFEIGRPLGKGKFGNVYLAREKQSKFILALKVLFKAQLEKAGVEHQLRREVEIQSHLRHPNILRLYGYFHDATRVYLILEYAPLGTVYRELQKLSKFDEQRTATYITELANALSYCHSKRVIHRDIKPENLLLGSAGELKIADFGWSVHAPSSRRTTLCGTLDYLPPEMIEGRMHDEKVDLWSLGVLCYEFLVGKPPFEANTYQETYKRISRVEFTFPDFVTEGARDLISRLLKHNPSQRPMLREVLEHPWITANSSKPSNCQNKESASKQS
T2 sequence (Q9ULW0 whole entry): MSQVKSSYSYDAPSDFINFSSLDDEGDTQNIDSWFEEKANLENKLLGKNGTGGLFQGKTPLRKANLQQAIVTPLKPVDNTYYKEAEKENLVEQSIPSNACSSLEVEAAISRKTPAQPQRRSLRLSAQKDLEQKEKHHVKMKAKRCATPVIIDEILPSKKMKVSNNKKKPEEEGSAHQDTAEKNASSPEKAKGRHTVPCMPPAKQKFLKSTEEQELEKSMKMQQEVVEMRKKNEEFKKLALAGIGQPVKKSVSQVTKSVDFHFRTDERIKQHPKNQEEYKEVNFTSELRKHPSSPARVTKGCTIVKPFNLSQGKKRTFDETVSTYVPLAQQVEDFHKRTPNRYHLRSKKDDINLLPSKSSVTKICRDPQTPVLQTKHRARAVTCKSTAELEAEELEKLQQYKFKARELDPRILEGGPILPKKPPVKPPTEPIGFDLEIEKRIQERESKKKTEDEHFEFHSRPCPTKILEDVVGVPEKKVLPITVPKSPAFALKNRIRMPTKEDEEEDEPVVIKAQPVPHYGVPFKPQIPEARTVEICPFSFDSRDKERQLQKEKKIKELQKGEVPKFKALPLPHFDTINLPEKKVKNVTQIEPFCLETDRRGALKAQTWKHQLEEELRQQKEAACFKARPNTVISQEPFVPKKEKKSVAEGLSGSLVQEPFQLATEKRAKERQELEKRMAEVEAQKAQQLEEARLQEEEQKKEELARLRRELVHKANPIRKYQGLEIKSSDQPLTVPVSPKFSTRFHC

[3] = molecular target: T1, Aurora kinase B; assay: Inhibition of aurora B autophosphorylation in human HeLa cells at 1 uM after 3 hrs by Western blotting
[4] = Intrinsic clearance in rat liver microsomes at 1 uM after up to 40 mins; type: ADME, Microsome
[5] = Oral bioavailability in Sprague-Dawley rat at 2 mg/kg; type: ADME, organism-based; conditions: in vivo
[6] = Aqueous equilibrium solubility of the compound in 0.01N HCL; type: physicochemical
[7] = Clearance in Sprague-Dawley rat at 0.5 mg/kg, iv and 2 mg/kg, po; type: ADME, organism-based; conditions: in vivo

T1 sequence (Q96GD4 whole entry): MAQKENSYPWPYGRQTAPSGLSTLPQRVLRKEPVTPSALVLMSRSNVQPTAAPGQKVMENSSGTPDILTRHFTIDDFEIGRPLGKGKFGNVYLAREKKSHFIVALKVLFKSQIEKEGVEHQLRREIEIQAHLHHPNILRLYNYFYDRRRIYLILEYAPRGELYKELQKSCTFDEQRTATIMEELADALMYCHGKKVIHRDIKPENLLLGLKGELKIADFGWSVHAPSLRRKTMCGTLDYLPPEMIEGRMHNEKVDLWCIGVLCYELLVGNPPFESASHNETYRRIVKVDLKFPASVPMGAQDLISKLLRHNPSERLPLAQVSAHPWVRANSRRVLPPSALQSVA

IC50 [1] | IC50 [2] | SMILES | other results
430 nM | 1550 nM | CNc1nccc(-c2cccnc2Oc2ccc(NC(=O)c3cccc(Cl)c3)cc2C)n1 | 
110 nM | > 1000 nM | CNc1nccc(-c2cccnc2Oc2ccc(NC(=O)c3ccccc3Nc3ccccc3)c(C)c2)n1 | 
335 nM | 2340 nM | CNc1nccc(-c2cccnc2Oc2ccc(NC(=O)c3ccc(Cl)cc3)cc2C)n1 | 
 |  | CCN(CCCOc1ccc2c(Nc3cc(CC(=O)Nc4cccc(F)c4)[nH]n3)ncnc2c1)CCOP(=O)(O)O | Activity [3]: Active
 |  | CNc1nccc(-c2cccnc2Oc2ccc(NC(=O)c3cc(F)ccc3Nc3ccccc3)cc2)n1 | microsomal CLint at 1 µM [4]: 338 µL/min/mg; bioavailability [5]: < 1%; solubility thermodynamic [6]: 16 µg/mL (≈ 31.6 µM); clearance [7]: 14.5 mL/min/kg
251 nM | 964 nM | CNc1nccc(-c2cccnc2Oc2ccc(NC(=O)c3cccc(Oc4ccccc4)c3)cc2C)n1 | 
17 nM | 62 nM | CNc1nccc(-c2cccnc2Oc2ccc(NC(=O)c3ccccc3Nc3ccccc3)cc2C)n1 | 
542 nM |  | CNc1nccc(-c2cccnc2Oc2ccc(NC(=O)c3ccc(Oc4ccccc4)cc3)cc2C)n1 | 
22 nM | 149 nM | CNc1nccc(-c2cccnc2Oc2ccc(Nc3nnc(-c4ccccc4)c4ccccc34)cc2)n1 | solubility thermodynamic [6]: 159 µg/mL (≈ 320 µM)
 |  | CNc1nccc(-c2cccnc2Oc2ccc(NC(=O)c3ccccc3Nc3ccc(F)cc3)cc2)n1 | microsomal CLint at 1 µM [4]: 467 µL/min/mg; solubility thermodynamic [6]: 23 µg/mL (≈ 45.4 µM); clearance [7]: 26.7 mL/min/kg
56 nM | 1540 nM | CNc1nccc(-c2cccnc2Oc2ccc(NC(=O)c3ccccc3Oc3ccccc3)cc2C)n1 | 
> 25000 nM | > 25000 nM | CNc1nccc(-c2cccnc2Oc2ccc(NC(=O)c3ccccc3Cl)cc2C)n1 | 
